The source of these data is ChEMBL document CHEMBL1268815, “Modulating the development of E. coli biofilms with 2-aminoimidazoles” (Bioorg Med Chem Lett, 2010).

One may read the EC50 as the concentration needed to bring the measured effect to its halfway point. In general, IC50 refers to the concentration at which inhibition is half-maximal. Lower therefore signals inhibition by little substance.

Some results are limits rather than exact numbers.

Data set [1] relates to Escherichia coli K-12. Briefly: Effect on Escherichia coli K-12 ER2738 biofilm formation at 400 uM after 24 hrs by crystal violet reporter assay relative to control. Format: functional. As to conditions: ER2738, 24 h; call rule not given here. In outline:
(§1)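 Initial single-concentration screen for effect on biofilm development. Bacteria were incubated statically with or without compound for 24 h. Medium and planktonic cells were removed and wells were water-washed. Attached biofilm was stained with crystal violet, washed, and the stain was solubilized in ethanol and read at A540. Results were expressed relative to untreated control as means of three experiments.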
On the technique in general: Reporter assays use an easily measured gene product as a stand-in for the process of interest.

For data set [2], the system named is Escherichia coli K-12. The data set is described as follows: Dispersion of preformed Escherichia coli K-12 ER2738 biofilm by crystal violet reporter assay relative to control.
Data set [3] deals with Escherichia coli K-12. Briefly: Effect on Escherichia coli K-12 ER2738 biofilm formation by crystal violet reporter assay relative to control. Format: functional, organism-based. A digest of the protocol: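 E. coli biofilm development was measured under static conditions by crystal violet reporter assay. Cultures were grown with or without compound for 24 h, then planktonic cells and medium were removed and wells were water-washed. Biofilm was stained with crystal violet, and the retained dye was ethanol-solubilized and quantified at A540 against untreated control.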

Data set [4] in a line: Toxicity in sheep RBC assessed as induction of hemolysis. Format: cell-based, Ovis aries. Conditions: erythrocyte.
Data set [5] deals with Acinetobacter baumannii. The data set is described as follows: Effect on Acinetobacter baumannii biofilm formation at 400 uM after 24 hrs by crystal violet reporter assay relative to control. Format: functional. Conditions: read-out: INH. A digest of the protocol:
as §1

On to `CCCCCCCCCCNC(=O)Cn1cc(CCCCCc2c[nH]c(N)n2)nn1`, for which the inhibition at 400 µM in data set [1] came to 58.9%.

As to `Nc1nc(CCCCCc2cn(CC(=O)Nc3ccccc3)nn2)c[nH]1`, the inhibition at 400 µM in data set [1] is -143%.

For `Nc1nc(CCCCCc2cn(CC(=O)NCCc3ccccc3)nn2)c[nH]1`, in data set [1], the inhibition at 400 µM is -174%.

Consider `CCCCCCCCNC(=O)Cn1cc(CCCCCc2c[nH]c(N)n2)nn1.Cl`, for which the EC50 entry in data set [2] is “Not Active”. Further, it took 13 µM to reach half-maximal inhibition in data set [3] (IC50). Also, in data set [4], the Activity was 675 µM.

In the case of `CCCCCCNC(=O)Cn1cc(CCCc2c[nH]c(N)n2)nn1`, the inhibition at 400 µM in data set [1] was -30.3%; in data set [5], 31.4%.

For the compound `CCCCCCCCCCNC(=O)Cn1cc(CCCc2c[nH]c(N)n2)nn1.Cl`, the values for the inhibition at 400 µM in data set [1] and in data set [5] were 90.8% and 28.3%, respectively. Further, the concentration giving a half-maximal response (EC50) in data set [2] (Escherichia coli, ER2738, read-out: EC50) came to 120 µM. The compound further returned a half-maximal inhibitory concentration (IC50) in data set [3] of 36.9 µM. Besides, the Activity in data set [4] turned out to be 487 µM.

On to `CCCCCCCCCCCCCCNC(=O)Cn1cc(CCCc2c[nH]c(N)n2)nn1`, for which the values for the inhibition at 400 µM in data set [1] and in data set [5] were 57.8% and 36.4%, respectively.

On to `CC(C)NC(=O)Cn1cc(CCCc2c[nH]c(N)n2)nn1`, for which the values for the inhibition at 400 µM in data set [1] and in data set [5] were -127% and 13.6%, respectively.

With `CC(C)(C)NC(=O)Cn1cc(CCCc2c[nH]c(N)n2)nn1`, the inhibition at 400 µM in data set [1] was 17.6%; in data set [5], 21.2%.

On to `Nc1nc(CCCc2cn(CC(=O)NC3CCCC3)nn2)c[nH]1`, for which the inhibition at 400 µM in data set [1] is -47.8%; in data set [5], 15.9%.

Turning to `Nc1nc(CCCc2cn(CC(=O)NC3CCCCC3)nn2)c[nH]1`, the inhibition at 400 µM in data set [1] is -169%.

In the case of `Nc1nc(CCCc2cn(CC(=O)N3CCCC3)nn2)c[nH]1`, the figures for the inhibition at 400 µM in data set [1] and in data set [5] were 2.6% and 6.2%, respectively.

On to `Nc1nc(CCCc2cn(CC(=O)N3CCOCC3)nn2)c[nH]1`, for which the values for the inhibition at 400 µM in data set [1] and in data set [5] were -183% and 30.3%, respectively.

On to `Nc1nc(CCCc2cn(CC(=O)Nc3ccccc3)nn2)c[nH]1`, for which the results for the inhibition at 400 µM in data set [1] and in data set [5] were -142% and 23%, respectively.

As to `Cl.Nc1nc(CCCc2cn(CC(=O)NCc3ccccc3)nn2)c[nH]1`, the inhibition at 400 µM in data set [5] worked out at 19.5%. For the same compound, the Activity in data set [4] was > 800 µM.

In the case of `Nc1nc(CCCc2cn(CC(=O)NCCc3ccccc3)nn2)c[nH]1`, the values for the inhibition at 400 µM in data set [1] and in data set [5] were -41.8% and 20.8%, respectively.

Regarding `Nc1nc(CCCc2cn(CC(=O)NCCCc3ccccc3)nn2)c[nH]1`, the inhibition at 400 µM was -176% in data set [1] and 23.2% in data set [5].

In the case of `COc1ccc(NC(=O)Cn2cc(CCCc3c[nH]c(N)n3)nn2)cc1`, the inhibition at 400 µM in data set [1] is -169%.

Turning to `COc1ccc(CNC(=O)Cn2cc(CCCc3c[nH]c(N)n3)nn2)cc1`, the results for the inhibition at 400 µM in data set [1] and in data set [5] were -19.9% and 17.5%, respectively.

With `COc1ccc(CCNC(=O)Cn2cc(CCCc3c[nH]c(N)n3)nn2)cc1.Cl`, the inhibition at 400 µM in data set [5] is 8.5%. Moreover, the Activity in data set [4] was > 800 µM.
